Measured values collected from several papers.
Each line is one published result; the experiments were not run side by side.
CTSL: Procathepsin L (CTSL, Homo sapiens, UniProt P07711)
NEU1: Sialidase-1 (NEU1, Homo sapiens, UniProt Q99519)
P4HB: Protein disulfide-isomerase (P4HB, Homo sapiens, UniProt P07237)

| SMILES | target | effect on | action | technique | measurement | result |
| --- | --- | --- | --- | --- | --- | --- |
| COCCC(=O)N[C@@H](CCC(N)=O)C(=O)N[C@@H](Cc1ccccc1)C(=O)N[C@@H](CCCNC(=N)N)C(=O)c1nc2ccccc2s1 | CTSL | cell-free assay |  |  | Ki | > 10 µM |
| OB1OCc2cc(F)ccc21 | blaNDM-5 (Escherichia coli, UniProt G3K399) | enzyme activity | inhibitor |  | IC50 | 19.6 µM |
| O=C(O)C1=C[C@H](O)[C@@H](n2cc(-c3ccc(-c4ccccc4)cc3)nn2)[C@H]([C@H](O)[C@H](O)CO)O1 | NEU1 | enzyme activity | inhibitor |  | IC50 | > 500 µM |
| O=C(O[C@@H]1Cc2c(O)cc(O)cc2O[C@H]1c1ccc(O)c(O)c1)c1cc(O)c(O)c(O)c1 | P4HB | enzyme activity | inhibitor | fluorescence | IC50 | > 20 µM |
| CS(=O)(=O)N[C@@H](CCC(N)=O)C(=O)N[C@@H](Cc1ccccc1)C(=O)N[C@@H](CCCNC(=N)N)C(=O)c1nccs1 | CTSL | cell-free assay |  |  | Ki | > 10 µM |
| CC(C)(C)CC(=O)N[C@H]1[C@H]([C@H](O)[C@H](O)CO)OC(C(=O)O)=C[C@@H]1O | NEU1 | enzyme activity | inhibitor |  | IC50 | 160 µM |
| O=C(O)c1cc(O)c(O)c(O)c1 | P4HB | enzyme activity | inhibitor | fluorescence | IC50 | > 500 µM |
| [Cl][Cd][Cl] | Voltage-dependent P/Q-type calcium channel subunit alpha-1A (Homo sapiens, UniProt O00555) | ion current | inhibitor | patch clamp | IC50 | 4.2 µM |
